Measured values pooled from the literature.
Each line is one published result; the experiments were not run side by side.
Target: Serine/threonine-protein kinase 24 (STK24, Homo sapiens, UniProt Q9Y6E0)

observed | technique | tested at | remaining binding [%] | SMILES
cell-free assay | competition with immobilised ligand | 1 µM | 100 | O=C(NS(=O)(=O)c1ccc(NCC2CCOCC2)c([N+](=O)[O-])c1)c1ccc(N2CCN(Cc3ccc(C(F)(F)F)cc3-c3ccc(Cl)cc3)CC2)cc1Oc1cnc2[nH]ccc2c1
binding | competition with immobilised ligand | 1 µM | 97 | COc1cnc(Nc2cccc(S(N)(=O)=O)c2)nc1N1CCN(c2ccccc2)C(=O)C1
cell-free assay | competition with immobilised ligand | 1 µM | 93.9 | CCCCN(CCCC)C(=O)CN1C[C@@H](c2cc(OC)c3c(c2)OCO3)[C@H](C(=O)O)[C@H]1CC(C)(C)CCC
binding | – | 1 µM | 63 | C[C@@H]1CCN(c2nccc(-c3cnn4ncccc34)n2)C1
cell-free assay | competition with immobilised ligand | 0.1 µM | 97 | Cn1nc(C(=O)NCc2ccc(C(=O)O)cc2)cc1-c1ccc2[nH]ccc2c1
binding | competition with immobilised ligand | 10 µM | 93 | c1cncc(-c2cccc(Nc3nccc(NC4CCCCC4)n3)c2)c1
cell-free assay | competition with immobilised ligand | 1 µM | 100 | CS(=O)(=O)NCC[C@H](NC(=O)c1cncc2c1cnn2-c1ccc(F)cc1)c1ccnc(S(C)(=O)=O)c1
binding | competition with immobilised ligand | 1 µM | 39 | O=C(NCCCN1CCOCC1)c1ccc(Nc2nccc(-c3cc4ccccc4s3)n2)cc1
binding | – | 1 µM | 100 | CN(CCCC(F)(F)F)c1nccc(-c2cnn3ncccc23)n1
binding | competition with immobilised ligand | 1 µM | 94 | CCN1CCN(Cc2ccc(C(=O)Nc3ccc(C)c(Oc4ccc5c(c4)CC(=O)N5)c3)cc2C(F)(F)F)CC1
binding | competition with immobilised ligand | 1 µM | 84 | Cc1cnc(Nc2ccc(C(=O)N3CCC(N4CCCC4)CC3)cc2)nc1-c1cc2ccccc2s1
binding | – | 1 µM | 100 | CC1CCCN1c1nccc(-c2cnn3ncccc23)n1 (stereo not shown)
cell-free assay | competition with immobilised ligand | 1 µM | 100 | Cc1nc(Cc2cccc(C(F)(F)F)c2)sc1-c1ccc(C(N)=O)nc1
binding | – | 1 µM | 100 | N[C@@H]1CCN(c2nccc(-c3cnn4ncccc34)n2)C1
binding | competition with immobilised ligand | 1 µM | 83 | O=C(c1ccc(Nc2nccc(-c3cc4ccccc4s3)n2)cc1)N1CCC(N2CCCC2)CC1
binding | – | 1 µM | 98 | Cc1cnn2ncc(-c3ccnc(N(C)C)n3)c2c1
binding | competition with immobilised ligand | 1 µM | 100 | CNC(=O)[C@@H]1CC[C@@H](n2c(-c3ccc4cnccc4c3)nc3ccc(C(=O)NCc4cccc(C(N)=O)c4)cc32)C1
binding | – | 1 µM | 100 | COc1ccnn2ncc(-c3ccnc(N(C)C)n3)c12
binding | competition with immobilised ligand | 1 µM | 89 | O=C(NCC1CCOCC1)c1n[nH]cc1NC(=O)c1c(F)cccc1F
